Experimental data reported in article PMC8649585 (Neoplasia (New York, N.Y.), 2021).
Like-named read-outs stand apart in the source and are kept apart here. Each block holds one molecule with its values, some of them ahead of it.

Columns and labels:
AN3-CA cells = experiment: Cell proliferation assay; format: cell-based; details: 72 h
KMS-11 cells = experiment: Cell proliferation assay; format: cell-based
J82 cells = experiment: Cell proliferation assay; format: cell-based
HEP3B cells [1] = experiment: Cell proliferation assay; format: cell-based, human; details: 72 h
In short: (§1)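 Seeding was 5 × 10^3 cells per well in 96-well plates: HEP3B in DMEM, HUH7 and HEPG2 in RPMI1640, all with 10% FBS at 37 °C under 5% CO2. Cells received 10 doses of test compound in 3-fold serial dilution for 72 h. Viability was read by CellTiter-Glo luminescence.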

HUH7 cells [2] = experiment: Cell proliferation assay; format: cell-based, human
In short: as §1

HEPG2 cells = experiment: Cell proliferation assay; format: cell-based, human; details: FGFR4 overexpression, HCC
In short: as §1

MDA-MB-453 cells = experiment: Cell proliferation assay; format: cell-based
In short: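 MDA-MB-453 cells (DMEM, 10% FBS, 37 °C, 5% CO2) were plated at 5 × 10^3 per well in 96-well plates. Test compound was added at 10 doses in 3-fold serial dilution for 72 h. Viability was read by CellTiter-Glo luminescence, and GI50 was derived from the dose-response curves.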

FGFR1 WT = FGFR1 WT (Homo sapiens, UniProt P11362); experiment: Radiometric biochemical kinase assay; details: ATP 10 µM
FGFR1 V561M = FGFR1 V561M (Homo sapiens, UniProt P11362, V561M); experiment: Radiometric biochemical kinase assay; details: ATP 10 µM
FGFR2 WT = FGFR2 WT (Homo sapiens, UniProt P21802); experiment: Radiometric biochemical kinase assay; details: ATP 10 µM
FGFR2 N549H = FGFR2 N549H (Homo sapiens, UniProt P21802, N549H); experiment: Radiometric biochemical kinase assay; details: ATP 10 µM
FGFR4 WT = FGFR4 WT (Homo sapiens, UniProt P22455); experiment: Radiometric biochemical kinase assay
SK-HEP1 cells [3] = experiment: Soft agar anchorage-independent growth assay; format: cell-based; details: 5 µM, 3 weeks
In short: (§2)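 The base layer was 0.5% agar in DMEM in 6-well plates. Cells were suspended in 2× DMEM with 0.7% agar (0.35% agar per legend) at 5 × 10^3 cells per well and overlaid with medium containing test compound. Plates were incubated for 3 weeks at 37 °C under 5% CO2. Colonies were stained with iodonitrotetrazolium chloride in PBS and imaged.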

HUH7 cells [4] = experiment: Soft agar anchorage-independent growth assay; format: cell-based, human; details: GNF-7 0.1 or 0.5 µM, SIJ1263 0.01 or 0.05 µM, 3 weeks
In short: as §2

HEP3B cells [5] = experiment: Soft agar anchorage-independent growth assay; format: cell-based, human; details: GNF-7 0.1 or 0.5 µM, SIJ1263 0.01 or 0.05 µM, 3 weeks
In short: as §2

HUH7 cells [6] = experiment: Scratch wound healing migration assay; format: cell-based, human; details: GNF-7 0.01 or 0.05 μM, SIJ1263 0.002 or 0.005 μM, PD173074 0.1 μM, 36 h
HEP3B cells [7] = experiment: Scratch wound healing migration assay; format: cell-based, human; details: GNF-7 0.01 or 0.05 μM, SIJ1263 0.002 or 0.005 μM, PD173074 0.1 μM
HUH7 cells [8] = experiment: Invasion assay; format: cell-based, human; details: low concentrations
In short: (§3)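 Cells (HUH7 in RPMI1640, HEP3B in DMEM) were serum-starved for 12 h. They were then seeded at 5.0 × 10^4 cells per chamber into 8 μm ECMatrix-coated transwell chambers (QCM collagen invasion kit). Test compound was added and chambers were incubated at 37 °C under 5% CO2. Invaded cells were stained with 0.005% crystal violet in PBS.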

HEP3B cells [9] = experiment: Invasion assay; format: cell-based, human; details: low concentrations
In short: as §3

[10] = test system: phosphorylation of FGFR and downstream molecules (PLCγ, FRS2α, AKT, ERK1/2) in HUH7 cells; experiment: Western blot of FGFR signaling; format: cell-based, human; details: dose-dependent
In short: (§4)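 After SDS-PAGE, proteins were transferred to nitrocellulose and blocked in 5% milk in TBS-T. Rabbit antibodies (FGFR4, pFGFR, pERK, pFRS2α, pPLCγ, β-actin) were applied overnight at 4 °C, then secondary for 1 h. Detection was by ECL with densitometry.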

[11] = test system: phosphorylation of FGFR and downstream molecules (PLCγ, FRS2α, AKT, ERK1/2) in HEP3B cells; experiment: Western blot of FGFR signaling; format: cell-based, human; details: dose-dependent
In short: as §4

HUH7 cells [12] = experiment: Cell cycle analysis; format: cell-based, human; details: 18 h
In short: (§5)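 Cells seeded at 1 × 10^5 on 60 mm plates and exposed to test compound for 18 h. They were then fixed in 70% ethanol and resuspended in PBS containing 50 μg/mL propidium iodide. DNA content was measured by flow cytometry to give the cell cycle phase distribution.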

HEP3B cells [13] = experiment: Cell cycle analysis; format: cell-based, human; details: 18 h
In short: as §5

SK-HEP1 cells [14] = experiment: Cell cycle analysis; format: cell-based; details: 18 h
HUH7 cells [15] = experiment: Apoptosis assay; format: cell-based, human; details: 24 h
In short: (§6)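 Cells (1 × 10^5) were treated with test compound for 24 h, then harvested and stained with Alexa Fluor 488 annexin V and propidium iodide per kit instructions, and analysed by flow cytometry. Culture: HEP3B and SK-HEP1 in DMEM, HUH7 in RPMI1640, each with 10% FBS and antibiotic-antimycotic, at 37 °C under 5% CO2.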

HEP3B cells [16] = experiment: Apoptosis assay; format: cell-based, human; details: 24 h
In short: as §6

SK-HEP1 cells [17] = experiment: Apoptosis assay; format: cell-based; details: 24 h
In short: as §6

Chain of FGFR4 WT (P22455 22-802): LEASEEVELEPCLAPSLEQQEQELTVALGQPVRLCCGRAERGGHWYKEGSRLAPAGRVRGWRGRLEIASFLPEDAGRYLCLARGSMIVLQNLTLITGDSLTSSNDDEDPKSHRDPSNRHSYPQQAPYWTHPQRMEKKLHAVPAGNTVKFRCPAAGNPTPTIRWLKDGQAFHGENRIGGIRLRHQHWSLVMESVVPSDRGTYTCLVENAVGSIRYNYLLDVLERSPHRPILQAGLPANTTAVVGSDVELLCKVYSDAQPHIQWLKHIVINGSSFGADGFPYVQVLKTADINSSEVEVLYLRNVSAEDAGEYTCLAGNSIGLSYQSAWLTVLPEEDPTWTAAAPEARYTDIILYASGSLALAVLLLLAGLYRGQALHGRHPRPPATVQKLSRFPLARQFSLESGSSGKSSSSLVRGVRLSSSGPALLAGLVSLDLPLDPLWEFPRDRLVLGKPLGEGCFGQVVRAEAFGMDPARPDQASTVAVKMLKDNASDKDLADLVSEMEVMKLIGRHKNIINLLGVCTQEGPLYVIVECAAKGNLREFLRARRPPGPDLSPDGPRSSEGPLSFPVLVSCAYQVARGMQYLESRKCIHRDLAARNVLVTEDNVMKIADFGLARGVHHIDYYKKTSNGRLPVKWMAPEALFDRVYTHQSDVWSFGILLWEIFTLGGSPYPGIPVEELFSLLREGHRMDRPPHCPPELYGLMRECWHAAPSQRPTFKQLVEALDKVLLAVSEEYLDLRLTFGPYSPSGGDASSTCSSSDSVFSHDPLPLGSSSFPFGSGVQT
Chain of FGFR2 N549H (P21802 22-821 N549H): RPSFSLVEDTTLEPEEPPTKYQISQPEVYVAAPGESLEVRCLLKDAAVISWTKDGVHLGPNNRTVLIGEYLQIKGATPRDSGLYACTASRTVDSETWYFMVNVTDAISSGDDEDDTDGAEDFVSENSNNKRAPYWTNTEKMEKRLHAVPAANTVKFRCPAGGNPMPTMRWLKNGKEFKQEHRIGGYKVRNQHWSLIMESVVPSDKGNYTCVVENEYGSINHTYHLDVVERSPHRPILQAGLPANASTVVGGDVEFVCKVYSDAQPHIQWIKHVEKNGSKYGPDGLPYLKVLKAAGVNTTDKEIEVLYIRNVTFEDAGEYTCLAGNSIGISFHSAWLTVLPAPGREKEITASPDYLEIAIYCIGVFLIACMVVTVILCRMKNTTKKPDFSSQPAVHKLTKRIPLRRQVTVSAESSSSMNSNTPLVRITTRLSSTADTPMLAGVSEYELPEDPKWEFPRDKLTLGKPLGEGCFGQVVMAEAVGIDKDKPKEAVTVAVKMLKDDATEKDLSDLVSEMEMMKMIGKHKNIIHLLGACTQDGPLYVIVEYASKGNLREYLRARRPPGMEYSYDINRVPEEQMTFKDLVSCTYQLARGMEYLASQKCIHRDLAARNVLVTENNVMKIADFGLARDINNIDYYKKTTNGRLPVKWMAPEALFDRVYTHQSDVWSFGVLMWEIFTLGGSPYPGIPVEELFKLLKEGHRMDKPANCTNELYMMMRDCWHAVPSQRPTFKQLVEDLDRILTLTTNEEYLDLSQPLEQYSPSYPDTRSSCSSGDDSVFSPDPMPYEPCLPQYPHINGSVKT
Chain of FGFR1 V561M (P11362 22-822 V561M): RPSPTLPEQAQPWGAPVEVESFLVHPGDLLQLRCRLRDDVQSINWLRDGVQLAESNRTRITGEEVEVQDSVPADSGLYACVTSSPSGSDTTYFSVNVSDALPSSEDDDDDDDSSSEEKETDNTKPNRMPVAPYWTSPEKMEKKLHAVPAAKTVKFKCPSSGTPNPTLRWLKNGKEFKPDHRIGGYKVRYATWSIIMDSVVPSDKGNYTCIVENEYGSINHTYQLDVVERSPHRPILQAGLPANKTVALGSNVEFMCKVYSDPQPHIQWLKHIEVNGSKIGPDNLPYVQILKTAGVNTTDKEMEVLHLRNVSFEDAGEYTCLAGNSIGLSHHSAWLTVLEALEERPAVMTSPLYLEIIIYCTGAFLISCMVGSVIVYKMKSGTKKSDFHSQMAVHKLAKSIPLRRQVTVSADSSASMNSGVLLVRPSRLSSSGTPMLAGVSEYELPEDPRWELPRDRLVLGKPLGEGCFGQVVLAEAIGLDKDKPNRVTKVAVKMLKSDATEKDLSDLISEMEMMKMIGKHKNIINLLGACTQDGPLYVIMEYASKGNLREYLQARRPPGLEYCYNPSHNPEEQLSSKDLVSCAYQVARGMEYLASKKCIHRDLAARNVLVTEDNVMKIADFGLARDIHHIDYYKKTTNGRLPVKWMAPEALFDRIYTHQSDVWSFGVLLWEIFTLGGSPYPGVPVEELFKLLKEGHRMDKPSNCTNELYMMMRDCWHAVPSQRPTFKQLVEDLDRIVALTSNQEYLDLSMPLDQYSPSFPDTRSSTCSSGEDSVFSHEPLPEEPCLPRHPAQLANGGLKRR
Chain of FGFR2 WT (P21802 22-821): as the sequence (P21802 22-821 N549H) above, with H528N counted along it
Chain of FGFR1 WT (P11362 22-822): as the sequence (P11362 22-822 V561M) above, with M540V counted along it

SMILES: Cc1ccc(Nc2ncc3c(n2)N(C)C(=O)N(c2cc(NC(=O)c4cccc(C(F)(F)F)c4)ccc2C)C3)cn1 [GNF-7]
IC50 (FGFR1 WT): 11 nM
IC50 (FGFR1 V561M): 7540 nM
IC50 (FGFR2 WT): 20 nM
IC50 (FGFR2 N549H): 7 nM
IC50 (FGFR4 WT; FGFR4 WT, radiometric, ATP 10 µM): 4 nM
IC50 (FGFR4 WT; read-out: IC50 against FGFR4, wtFGFR4): 4.17 nM
GI50 (AN3-CA cells; FGFR2 N549K/K310R, endometrium): 17 nM
GI50 (KMS-11 cells; KMS-11, FGFR3 Y373C, myeloma, 72 h): 15 nM
GI50 (J82 cells; J82, FGFR3 K652E, urinary bladder, 72 h): 50 ± 10 nM
GI50 (HEP3B cells [1]; HEP3B, FGFR4 overexpression, HCC): 373 ± 150 nM
GI50 (HUH7 cells [2]; HUH7, FGFR4 overexpression, HCC, 72 h): 60 ± 10 nM
GI50 (HEPG2 cells; 72 h): 366 ± 70 nM
GI50 (MDA-MB-453 cells; MDA-MB-453, FGFR4 overexpression, breast cancer, 72 h): 443 ± 70 nM
block of colony formation (SK-HEP1 cells [3]): 11%
suppression of colony-formation (HUH7 cells [4]): almost completely
suppression of colony-formation (HEP3B cells [5]): almost completely
wound healing (migration) (HUH7 cells [6]): substantially reduced
wound healing (migration) (HEP3B cells [7]): substantially reduced
effect on invasion (HUH7 cells [8]): remarkably attenuate invasion
effect on invasion (HEP3B cells [9]): remarkably attenuate invasion
phosphorylation of FGFR and downstream signaling molecules [10]: inhibiting significantly phosphorylation
phosphorylation of FGFR and downstream signaling molecules [11]: inhibiting significantly phosphorylation
cell cycle distribution (HUH7 cells [12]): induce G0/G1 phase cell cycle arrest with decrease in the S phase
cell cycle distribution (HEP3B cells [13]): induce G0/G1 phase cell cycle arrest with decrease in the S phase
induction of G0/G1 phase cell cycle arrest (SK-HEP1 cells [14]): little effects
apoptosis induction (HUH7 cells [15]): inducing apoptosis
apoptosis induction (HEP3B cells [16]): inducing apoptosis
apoptosis induction (SK-HEP1 cells [17]): little effects

SMILES: CCN(CC)CCCCNc1ncc2cc(-c3cc(OC)cc(OC)c3)c(NC(=O)NC(C)(C)C)nc2n1 [PD173074]
IC50 (FGFR4 WT): 97 nM
GI50 (AN3-CA cells; Homo sapiens): 973 ± 2550 nM
GI50 (KMS-11 cells; Homo sapiens, KMS-11, 72 h): 64 ± 20 nM
GI50 (J82 cells; Homo sapiens, J82, 72 h): 975 ± 450 nM
GI50 (HEP3B cells [1]; Homo sapiens, Hep3B): 2500 ± 490 nM
GI50 (HUH7 cells [2]; Homo sapiens, Huh-7, 72 h): 598 ± 240 nM
GI50 (HEPG2 cells; 72 h): 13400 ± 3600 nM
GI50 (HEPG2 cells; Homo sapiens, HepG2, 72 h): > 10000 nM
GI50 (MDA-MB-453 cells; Homo sapiens, MDA-MB-453, 72 h): > 10000 nM
wound healing (migration) (HUH7 cells [6]): moderately reduced the wound healing
wound healing (migration) (HEP3B cells [7]): moderately reduced the wound healing
effect on invasion (HUH7 cells [8]): little effect on invasion capability
effect on invasion (HEP3B cells [9]): little effect on invasion capability

SMILES: CNC(=O)c1cc(Oc2ccc(NC(=O)Nc3ccc(Cl)c(C(F)(F)F)c3)cc2)ccn1 [sorafenib]
GI50 (HEP3B cells [1]; Homo sapiens, Hep3B): 5420 ± 1120 nM
GI50 (HUH7 cells [2]; Homo sapiens, Huh-7, 72 h): 9590 ± 2060 nM
GI50 (HEPG2 cells; Homo sapiens, HepG2, 72 h): 8560 ± 1450 nM

Further lines, with some results ahead:

GI50 (HEP3B cells [1]; Homo sapiens, Hep3B): 1370 ± 140 nM
GI50 (HUH7 cells [2]; Homo sapiens, Huh-7, 72 h): 157 ± 120 nM
GI50 (HEPG2 cells; Homo sapiens, HepG2, 72 h): 5370 ± 1100 nM
GI50 (MDA-MB-453 cells; Homo sapiens, MDA-MB-453, 72 h): 2640 ± 280 nM
SMILES: CCN1CCN(c2ccc(Nc3cc(N(C)C(=O)Nc4c(Cl)c(OC)cc(OC)c4Cl)ncn3)cc2)CC1 [BGJ398, 3-(2,6-dichloro-3,5-dimethoxy-phenyl)-1-{6-[4-(4-ethyl-piperazin-1-yl)-phenylamino]-pyrimidin-4-yl}-1-methyl-urea]
GI50 (AN3-CA cells; Homo sapiens): 57 ± 10 nM
GI50 (KMS-11 cells; Homo sapiens, KMS-11, 72 h): 143 ± 100 nM
GI50 (J82 cells; Homo sapiens, J82, 72 h): 2840 ± 1570 nM

GI50 (HEP3B cells [1]; Homo sapiens, Hep3B): 4220 ± 1030 nM
GI50 (HUH7 cells [2]; Homo sapiens, Huh-7, 72 h): 715 ± 100 nM
GI50 (MDA-MB-453 cells; Homo sapiens, MDA-MB-453, 72 h): 2150 ± 380 nM
SMILES: C=CC(=O)Nc1cccc(C)c1Nc1ncc2cc(-c3c(Cl)c(OC)cc(OC)c3Cl)ccc2n1 [BLU9931]
GI50 (AN3-CA cells; Homo sapiens): 9200 ± 450 nM
GI50 (KMS-11 cells; Homo sapiens, KMS-11, 72 h): 541 ± 10 nM
GI50 (J82 cells; Homo sapiens, J82, 72 h): 5870 ± 580 nM
